Values after ≈ are worked out from the molar mass of the structure shown.
Key:
Candida albicans [1] = experiment: Antifungal activity against Candida albicans ATCC 24433 after 24 to 36 hrs by broth microdilution method; type: functional, organism-based
In short: (§1)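 CLSI broth microdilution against yeasts (M27-A3) and filamentous fungi (M38-A2). Read-outs: IC50 (concentration giving 50% growth inhibition), MIC, and MFC (minimum fungicidal concentration), all in μg/mL. Assay done twice in triplicate.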

Candida albicans [2] = experiment: Antifungal activity against Candida albicans ATCC 24433 after 72 hrs by broth microdilution method; type: functional; conditions: ATCC 24433, 72 h; in short: as §1
Candida albicans [3] = experiment: Antifungal activity against Candida albicans ATCC 10231 after 24 to 36 hrs by broth microdilution method; type: functional, organism-based; in short: as §1
Candida albicans [4] = experiment: Antifungal activity against Candida albicans ATCC 10231 after 72 hrs by broth microdilution method; type: functional; conditions: ATCC 10231, 72 h; in short: as §1
Cryptococcus neoformans [5] = experiment: Antifungal activity against Cryptococcus neoformans ATCC 34664 after 24 to 36 hrs by broth microdilution method; type: functional, organism-based; in short: as §1
Cryptococcus neoformans [6] = experiment: Antifungal activity against Cryptococcus neoformans ATCC 34664 after 72 hrs by broth microdilution method; type: functional; conditions: ATCC 34664, 72 h; in short: as §1
Nakaseomyces glabratus [7] = experiment: Antifungal activity against Candida glabrata NCYC 388 after 24 to 36 hrs by broth microdilution method; type: functional, organism-based; in short: as §1
Nakaseomyces glabratus [8] = experiment: Antifungal activity against Candida glabrata NCYC 388 after 72 hrs by broth microdilution method; type: functional; conditions: NCYC 388, 72 h; in short: as §1
Candida tropicalis [9] = experiment: Antifungal activity against Candida tropicalis ATCC 750 after 24 to 36 hrs by broth microdilution method; type: functional, organism-based; in short: as §1
Candida tropicalis [10] = experiment: Antifungal activity against Candida tropicalis ATCC 750 after 72 hrs by broth microdilution method; type: functional; conditions: ATCC 750, 72 h; in short: as §1
Aspergillus niger [11] = experiment: Antifungal activity against Aspergillus niger ATCC 10578 after 48 hrs by broth microdilution method; type: functional, organism-based; conditions: ATCC 10578, 48 h; in short: as §1
Aspergillus niger [12] = experiment: Antifungal activity against Aspergillus niger ATCC 10578 after 72 hrs by broth microdilution method; type: functional; conditions: ATCC 10578, 72 h; in short: as §1
[13] = Toxicity in human RBC assessed as hemolysis upto 128 ug/ml; type: cell-based; conditions: erythrocyte
[14] = Toxicity in human RBC assessed as partial hemolysis at 256 ug/ml; type: cell-based; conditions: erythrocyte
[15] = Metabolic stability in mouse liver microsomes after 30 mins by LC-MS/MS analysis; type: ADME; conditions: read-out: Stability
In short: (§2)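 Test compounds were incubated 30 min with liver microsomes (human or mouse, per line), and values are reported as % metabolic stability after 30 min.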

[16] = Metabolic stability in human liver microsomes after 30 mins by LC-MS/MS analysis; type: ADME; conditions: read-out: Stability; in short: as §2

Structure (SMILES) | IC50 (Candida albicans [1]) [µg/mL] | MIC (Candida albicans [1]) [µg/mL] | MFC (Candida albicans [2]) [µg/mL] | IC50 (Candida albicans [3]) [µg/mL] | MIC (Candida albicans [3]) [µg/mL] | MFC (Candida albicans [4]) [µg/mL] | IC50 (Cryptococcus neoformans [5]) [µg/mL] | MIC (Cryptococcus neoformans [5]) [µg/mL] | MFC (Cryptococcus neoformans [6]) [µg/mL] | IC50 (Nakaseomyces glabratus [7]) [µg/mL] | MIC (Nakaseomyces glabratus [7]) [µg/mL] | MFC (Nakaseomyces glabratus [8]) [µg/mL] | IC50 (Candida tropicalis [9]) [µg/mL] | MIC (Candida tropicalis [9]) [µg/mL] | MFC (Candida tropicalis [10]) [µg/mL] | IC50 (Aspergillus niger [11]) [µg/mL] | MIC (Aspergillus niger [11]) [µg/mL] | MFC (Aspergillus niger [12]) [µg/mL] | Activity [13] | also measured
CC(CNC1CCN(C)CC1)Cc1ccc([Si](C)(C)C)cc1 (configuration not stated) | 5.13 (≈ 16.1 µM) | 8 (≈ 25.1 µM) | 8 (≈ 25.1 µM) | 1.59 (≈ 4.99 µM) | 2 (≈ 6.28 µM) | 2 (≈ 6.28 µM) | 6.9 (≈ 21.7 µM) | 16 (≈ 50.2 µM) | 16 (≈ 50.2 µM) | 5.92 (≈ 18.6 µM) | 8 (≈ 25.1 µM) | 16 (≈ 50.2 µM) | 1.5 (≈ 4.71 µM) | 64 (≈ 201 µM) | 256 (≈ 804 µM) | 4.5 (≈ 14.1 µM) | 8 (≈ 25.1 µM) | > 256 | Non-toxic | Activity [14]: Toxic
CC(Cc1ccc([Si](C)(C)C)cc1)CN1CCCC1 (configuration not stated) | 0.97 (≈ 3.52 µM) | 2 (≈ 7.26 µM) | 8 (≈ 29 µM) | 0.31 (≈ 1.13 µM) | 0.5 (≈ 1.81 µM) | 2 (≈ 7.26 µM) | 0.25 (≈ 0.907 µM) | 1 (≈ 3.63 µM) | 4 (≈ 14.5 µM) | 0.319 (≈ 1.16 µM) | 1 (≈ 3.63 µM) | 32 (≈ 116 µM) | 2.76 (≈ 10 µM) | 16 (≈ 58.1 µM) | 128 (≈ 465 µM) | 50.1 (≈ 182 µM) | 64 (≈ 232 µM) | 256 (≈ 929 µM) | – | –
CC(Cc1ccc([Si](C)(C)C)cc1)CN1CCOCC1 (configuration not stated) | 0.74 (≈ 2.54 µM) | 1 (≈ 3.43 µM) | 8 (≈ 27.4 µM) | 0.26 (≈ 0.892 µM) | 0.5 (≈ 1.72 µM) | 8 (≈ 27.4 µM) | 0.125 (≈ 0.429 µM) | 0.5 (≈ 1.72 µM) | 2 (≈ 6.86 µM) | 0.144 (≈ 0.494 µM) | 0.5 (≈ 1.72 µM) | 16 (≈ 54.9 µM) | 0.5 (≈ 1.72 µM) | 8 (≈ 27.4 µM) | 16 (≈ 54.9 µM) | 106 (≈ 363 µM) | 128 (≈ 439 µM) | > 256 | – | remaining at 0.5 h [15]: 5.1%; remaining at 0.5 h [16]: 26%
CC(Cc1ccc([Si](C)(C)C)cc1)CN1CCS(=O)(=O)CC1 (configuration not stated) | – | ≥ 256 | ≥ 256 | – | ≥ 256 | ≥ 256 | – | ≥ 256 | ≥ 256 | – | ≥ 256 | ≥ 256 | – | ≥ 256 | ≥ 256 | – | ≥ 256 | ≥ 256 | – | –
CC(Cc1ccc([Si](C)(C)C)cc1)CN1CCCCC1 (configuration not stated) | 0.12 (≈ 0.414 µM) | 0.25 (≈ 0.863 µM) | 2 (≈ 6.91 µM) | 0.11 (≈ 0.38 µM) | 0.25 (≈ 0.863 µM) | 32 (≈ 111 µM) | 0.0625 (≈ 0.216 µM) | 0.125 (≈ 0.432 µM) | 8 (≈ 27.6 µM) | 0.035 (≈ 0.121 µM) | 0.125 (≈ 0.432 µM) | 8 (≈ 27.6 µM) | 1 (≈ 3.45 µM) | 4 (≈ 13.8 µM) | 64 (≈ 221 µM) | 41.2 (≈ 142 µM) | 64 (≈ 221 µM) | 128 (≈ 442 µM) | Non-toxic | –
CC(Cc1ccc([Si](C)(C)C)cc1)CN1CCC(O)CC1 (configuration not stated) | 0.396 (≈ 1.3 µM) | 1 (≈ 3.27 µM) | 2 (≈ 6.55 µM) | 0.19 (≈ 0.622 µM) | 0.25 (≈ 0.818 µM) | 4 (≈ 13.1 µM) | 0.93 (≈ 3.04 µM) | 2 (≈ 6.55 µM) | 16 (≈ 52.4 µM) | 0.196 (≈ 0.641 µM) | 0.5 (≈ 1.64 µM) | 8 (≈ 26.2 µM) | 0.198 (≈ 0.648 µM) | 4 (≈ 13.1 µM) | 256 (≈ 838 µM) | 0.25 (≈ 0.818 µM) | 0.5 (≈ 1.64 µM) | 256 (≈ 838 µM) | Non-toxic | Activity [14]: Toxic
CC(Cc1ccc(C(C)(C)C)cc1)C(=O)NC[Si](C)(C)c1ccccc1 (configuration not stated) | – | ≥ 256 | ≥ 256 | – | ≥ 256 | ≥ 256 | – | ≥ 256 | ≥ 256 | – | ≥ 256 | ≥ 256 | – | ≥ 256 | ≥ 256 | – | ≥ 256 | ≥ 256 | – | –
CC(Cc1ccc(C(C)(C)C)cc1)CN1CCCCC1 (configuration not stated) [FENPROPIDIN] | 0.19 (≈ 0.695 µM) | 0.25 (≈ 0.914 µM) | 0.5 (≈ 1.83 µM) | 0.27 (≈ 0.987 µM) | 1 (≈ 3.66 µM) | 2 (≈ 7.31 µM) | 0.22 (≈ 0.804 µM) | 1 (≈ 3.66 µM) | 32 (≈ 117 µM) | 0.1 (≈ 0.366 µM) | 0.5 (≈ 1.83 µM) | 16 (≈ 58.5 µM) | 0.125 (≈ 0.457 µM) | 4 (≈ 14.6 µM) | 256 (≈ 936 µM) | 16 (≈ 58.5 µM) | 32 (≈ 117 µM) | 128 (≈ 468 µM) | Non-toxic | remaining at 0.5 h [15]: 1.1%; remaining at 0.5 h [16]: 34.4%

Reference: ChEMBL document CHEMBL3751707, “Silicon Incorporated Morpholine Antifungals: Design, Synthesis, and Biological Evaluation” (ACS Med Chem Lett, 2015)
